A short description of series [1]: AUC (0 to last) in healthy human plasma at 200 mg, po administered as single dose measured after 120 hrs. Further details: dose 200 mg, time 0 - last, route oral. The class given is ADME, organism-based. In outline: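 Healthy adults (6 per dose group) received a single oral suspension after an 8-h fast, with food withheld 4 h. EDTA blood was drawn predose to 120 h. Plasma was protein-precipitated with ACN and assayed by LC-MS/MS (clarithromycin internal standard; range 1–1,000 ng/ml). AUC0-last was computed by linear-up/log-down trapezoid; AUC0-∞ added Clast/λz. Values are noncompartmental means.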

Series [2] can be described thus: Half life in healthy human plasma at 400 mg, po administered as single dose measured after 120 hrs. The class given is ADME, organism-based.
The nature of series [3]: Elimination rate constant in healthy human plasma at 200 mg, po administered as single dose measured after 120 hrs. The class given is ADME, organism-based.
Series [4] can be described thus: Apparent oral clearance in healthy human plasma at 1200 mg, po administered as single dose measured after 120 hrs. The class given is ADME, organism-based. The procedure, abridged:
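Single oral suspension dose in fasted healthy adults (6 per group). Plasma was collected to 120 h and measured by LC-MS/MS (1–1,000 ng/ml). Apparent oral clearance was dose divided by AUC0-∞ (noncompartmental, linear-up/log-down trapezoid extrapolated with Clast/λz); the mean was reported.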

Series [5] is described as follows: Apparent volume of distribution in healthy human plasma at 100 mg, po administered as single dose measured after 120 hrs. The class given is ADME, organism-based.
For a further series, the system named is Streptococcus pyogenes. Nature of the series: Antimicrobial activity against Streptococcus pyogenes. The class given is functional.

For the molecule `CC[C@H]1OC(=O)[C@H](C)C(=O)[C@H](C)[C@@H](O[C@@H]2O[C@H](C)C[C@H](N(C)C)[C@H]2O)[C@@]2(C)C[C@@H](C)/C(=N\C(C)=O)[C@H](C)[C@@H](OC/C(=N\OCc3ccc(-n4cccn4)nc3)CO2)[C@]1(C)O` [MODITHROMYCIN], the AUC(0-t) at 120 h in series [1] came out at 7650 ng·h/mL. The molecule further had a half-life in series [2] of 15.8 h. This molecule showed a k el at 120 h in series [3] of 1.22e-05 s⁻¹. The CL/F in series [4] is 523 mL/min. For the same molecule, the Vd/F in series [5] came to 656 L. The Ratio with Streptococcus pyogenes was determined as 32.

For orientation: AUC(0-t) means exposure summed from dosing to a finite time, without extrapolation to infinity. Read a high AUC(0-t) as more exposure. Broadly, the half-life is how long it takes for the measured level to halve. Read a low half-life as fast loss. As usually defined, the CL/F is the apparent clearance, not corrected for the fraction that reaches the circulation. What is called Vd/F is the apparent distribution volume after extravascular dosing.

The record behind these values is ChEMBL document CHEMBL1649161, “Pharmacokinetics of EDP-420 after ascending single oral doses in healthy adult volunteers” (Antimicrob Agents Chemother, 2009).
